Experimental data: ChEMBL document CHEMBL3734720, “Synthesis of thiophene-thiosemicarbazone derivatives and evaluation of their in vitro and in vivo antitumor activities” (Eur J Med Chem, 2015)

System: not listed separately
Assay: Antiproliferative activity against human NCI-ADR-RES cells assessed as growth inhibition after 48 hrs by SRB assay
Type: functional
Conditions: not given
Summary of the method: (§1)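 Cells exposed 48 h at 37 °C, 5% CO2 to 0.25, 2.5, 25 and 250 µg/mL in DMSO/RPMI (final DMSO 0.1%); doxorubicin standard at 0.025–25 µg/mL. Plates fixed with 50% TCA before (T0) and after treatment; protein content read by sulforhodamine B at 540 nm. GI50 (µM) from nonlinear regression of concentration–response curves; triplicate.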
In the case of S=C(N/N=C/c1cccs1)Nc1ccc(Cl)cc1, the GI50 is reported as 2.8 µM.
For COc1ccc(NC(=S)N/N=C/c2cccs2)cc1, the GI50 was over 100 µM.
CCc1ccc(NC(=S)N/N=C/c2cccs2)cc1 gave a GI50 of over 100 µM.
COc1cccc2c1C(=O)c1c(O)c3c(c(O)c1C2=O)C[C@@](O)(C(=O)CO)C[C@@H]3O[C@H]1C[C@H](N)[C@H](O)[C@H](C)O1 [DOXORUBICIN] showed a GI50 of 0.21 µM.

System: HT-29
Assay: Antiproliferative activity against human HT-29 cells assessed as growth inhibition after 48 hrs by SRB assay
Type: functional
Conditions: HT-29, 48 h
Summary of the method: as §1
For S=C(N/N=C/c1cccs1)Nc1ccc(Cl)cc1, the GI50 was over 100 µM.
Work on COc1ccc(NC(=S)N/N=C/c2cccs2)cc1 yielded a GI50 of over 100 µM.
In the case of CCc1ccc(NC(=S)N/N=C/c2cccs2)cc1, the GI50 is reported as over 100 µM.
With COc1cccc2c1C(=O)c1c(O)c3c(c(O)c1C2=O)C[C@@](O)(C(=O)CO)C[C@@H]3O[C@H]1C[C@H](N)[C@H](O)[C@H](C)O1 [DOXORUBICIN] the GI50 was 0.3 µM.

System: NCI-H460
Assay: Antiproliferative activity against human NCI-H460 cells assessed as growth inhibition after 48 hrs by SRB assay
Type: functional
Conditions: NCI-H460, 48 h
Summary of the method: as §1
With S=C(N/N=C/c1cccs1)Nc1ccc(Cl)cc1 the GI50 was over 100 µM.
COc1ccc(NC(=S)N/N=C/c2cccs2)cc1 showed a GI50 of over 100 µM.
Compound CCc1ccc(NC(=S)N/N=C/c2cccs2)cc1 has a GI50 of over 100 µM.
COc1cccc2c1C(=O)c1c(O)c3c(c(O)c1C2=O)C[C@@](O)(C(=O)CO)C[C@@H]3O[C@H]1C[C@H](N)[C@H](O)[C@H](C)O1 [DOXORUBICIN] showed a GI50 of under 0.046 µM.

System: 786-0
Assay: Cell cycle arrest in human 786-0 cells assessed as accumulation at S phase at 1.25 nM after 24 hrs by propidium iodide based flow cytometric analysis (reference value: 14.6 +/- 1.3%)
Type: functional
Conditions: not given
COc1cc2c(c(OC)c1OC)-c1ccc(OC)c(=O)cc1[C@@H](NC(C)=O)CC2 [COLCHICINE] gave an Activity of 12.6%.

System: 786-0
Assay: Cell cycle arrest in human 786-0 cells assessed as reduction in G1 phase at 1.25 nM after 24 hrs by propidium iodide based flow cytometric analysis (reference value: 46.7 +/- 0.8%)
Type: functional
Parameters: scale not given: the % may be the effect or the level left
Conditions: not given
COc1cc2c(c(OC)c1OC)-c1ccc(OC)c(=O)cc1[C@@H](NC(C)=O)CC2 [COLCHICINE] showed an Activity of 21.5%.

System: 786-0
Assay: Cell cycle arrest in human 786-0 cells assessed as accumulation at Sub G1 phase at 1.25 nM after 24 hrs by propidium iodide based flow cytometric analysis (reference value: 3.0 +/- 0.7%)
Type: functional
Conditions: not given
Compound COc1cc2c(c(OC)c1OC)-c1ccc(OC)c(=O)cc1[C@@H](NC(C)=O)CC2 [COLCHICINE] has an Activity of 8.9%.

System: not listed separately
Assay: Antitumor activity against mouse EAT implanted in Balb/C mouse assessed as change in paw volume at 40 mg/kg, po administered on day 3 post tumor inoculation measured on day 6 by plethysmometer analysis (reference value: 86.1 +/- 5.7%)
Type: functional
Conditions: not given
Compound CN1C(C(=O)Nc2ccccn2)=C(O)c2ccccc2S1(=O)=O [PIROXICAM] has an Activity of 57.2%.

System: not listed separately
Assay: Antitumor activity against mouse EAT implanted in Balb/C mouse assessed as change in paw volume at 3 mg/kg, ip administered on day 3 post tumor inoculation measured on day 6 by plethysmometer analysis (reference value: 86.1 +/- 5.7%)
Type: functional
Conditions: not given
COc1cccc2c1C(=O)c1c(O)c3c(c(O)c1C2=O)C[C@@](O)(C(=O)CO)C[C@@H]3O[C@H]1C[C@H](N)[C@H](O)[C@H](C)O1 [DOXORUBICIN] showed an Activity of 55.6%.

System: not listed separately
Assay: Antiproliferative activity against human PC3 cells assessed as growth inhibition after 48 hrs by SRB assay
Type: functional
Conditions: PC-3, 48 h
Summary of the method: as §1
With S=C(N/N=C/c1cccs1)Nc1ccc(Cl)cc1 the GI50 was over 100 µM.
COc1ccc(NC(=S)N/N=C/c2cccs2)cc1 gave a GI50 of over 100 µM.
With CCc1ccc(NC(=S)N/N=C/c2cccs2)cc1 the GI50 was over 100 µM.
Compound COc1cccc2c1C(=O)c1c(O)c3c(c(O)c1C2=O)C[C@@](O)(C(=O)CO)C[C@@H]3O[C@H]1C[C@H](N)[C@H](O)[C@H](C)O1 [DOXORUBICIN] has a GI50 of 0.13 µM.

System: not listed separately
Assay: Antitumor activity against mouse EAT implanted in Balb/C mouse assessed as change in paw volume at 3 mg/kg, ip administered on day 3 post tumor inoculation measured on day 3 by plethysmometer analysis (reference value: 40.2 +/- 7.0%)
Type: functional
Conditions: not given
Compound COc1cccc2c1C(=O)c1c(O)c3c(c(O)c1C2=O)C[C@@](O)(C(=O)CO)C[C@@H]3O[C@H]1C[C@H](N)[C@H](O)[C@H](C)O1 [DOXORUBICIN] has an Activity of 43.7%.

System: not listed separately
Assay: Antitumor activity against mouse EAT implanted in Balb/C mouse assessed as change in paw volume at 3 mg/kg, ip administered on day 3 post tumor inoculation measured on day 12 by plethysmometer analysis (reference value: 125.5 +/- 7.5%)
Type: functional
Conditions: not given
For COc1cccc2c1C(=O)c1c(O)c3c(c(O)c1C2=O)C[C@@](O)(C(=O)CO)C[C@@H]3O[C@H]1C[C@H](N)[C@H](O)[C@H](C)O1 [DOXORUBICIN], the Activity was 39.6%.

System: not listed separately
Assay: Antitumor activity against mouse EAT implanted in Balb/C mouse assessed as change in paw volume at 40 mg/kg, po administered on day 3 post tumor inoculation measured on day 9 by plethysmometer analysis (reference value: 95.5 +/- 5.2%)
Type: functional
Conditions: not given
CN1C(C(=O)Nc2ccccn2)=C(O)c2ccccc2S1(=O)=O [PIROXICAM] gave an Activity of 52.3%.

System: 786-0
Assay: Antiproliferative activity against human 786-0 cells assessed as growth inhibition after 48 hrs by SRB assay
Type: functional
Conditions: 786-0, 48 h
Summary of the method: as §1
With S=C(N/N=C/c1cccs1)Nc1ccc(Cl)cc1 the GI50 was 7.4 µM.
With COc1ccc(NC(=S)N/N=C/c2cccs2)cc1 the GI50 was over 100 µM.
For CCc1ccc(NC(=S)N/N=C/c2cccs2)cc1, the GI50 was 82.6 µM.
COc1cccc2c1C(=O)c1c(O)c3c(c(O)c1C2=O)C[C@@](O)(C(=O)CO)C[C@@H]3O[C@H]1C[C@H](N)[C@H](O)[C@H](C)O1 [DOXORUBICIN] gave a GI50 of under 0.046 µM.

System: not listed separately
Assay: Antiproliferative activity against human UACC62 cells assessed as growth inhibition after 48 hrs by SRB assay
Type: functional
Conditions: UACC-62, 48 h
Summary of the method: as §1
With S=C(N/N=C/c1cccs1)Nc1ccc(Cl)cc1 the GI50 was 15.8 µM.
For COc1ccc(NC(=S)N/N=C/c2cccs2)cc1, the GI50 was over 100 µM.
For CCc1ccc(NC(=S)N/N=C/c2cccs2)cc1, the GI50 was over 100 µM.
Compound COc1cccc2c1C(=O)c1c(O)c3c(c(O)c1C2=O)C[C@@](O)(C(=O)CO)C[C@@H]3O[C@H]1C[C@H](N)[C@H](O)[C@H](C)O1 [DOXORUBICIN] has a GI50 of 0.05 µM.

System: not listed separately
Assay: Antiproliferative activity against human HaCaT cells assessed as growth inhibition after 48 hrs by SRB assay
Type: cell-based
Conditions: not given
Summary of the method: as §1
S=C(N/N=C/c1cccs1)Nc1ccc(Cl)cc1 gave a GI50 at 48 h of 14.7 µM.
In the case of COc1ccc(NC(=S)N/N=C/c2cccs2)cc1, the GI50 at 48 h is reported as over 100 µM.
For CCc1ccc(NC(=S)N/N=C/c2cccs2)cc1, the GI50 at 48 h was 17.6 µM.
Compound COc1cccc2c1C(=O)c1c(O)c3c(c(O)c1C2=O)C[C@@](O)(C(=O)CO)C[C@@H]3O[C@H]1C[C@H](N)[C@H](O)[C@H](C)O1 [DOXORUBICIN] has a GI50 at 48 h of under 0.046 µM.

System: not listed separately
Assay: Antitumor activity against mouse EAT implanted in Balb/C mouse assessed as change in paw volume at 40 mg/kg, po administered on day 3 post tumor inoculation measured on day 15 by plethysmometer analysis (reference value: 166.5 +/- 6.0%)
Type: functional
Conditions: not given
Work on CN1C(C(=O)Nc2ccccn2)=C(O)c2ccccc2S1(=O)=O [PIROXICAM] yielded an Activity of 47.3%.

System: not listed separately
Assay: Antitumor activity against mouse EAT implanted in Balb/C mouse assessed as change in paw volume at 40 mg/kg, po administered on day 3 post tumor inoculation measured on day 12 by plethysmometer analysis (reference value: 125.5 +/- 7.5%)
Type: functional
Conditions: not given
Work on CN1C(C(=O)Nc2ccccn2)=C(O)c2ccccc2S1(=O)=O [PIROXICAM] yielded an Activity of 34.9%.

System: not listed separately
Assay: Antitumor activity against mouse EAT implanted in Balb/C mouse assessed as change in paw volume at 3 mg/kg, ip administered on day 3 post tumor inoculation measured on day 9 by plethysmometer analysis (reference value: 95.5 +/- 5.2%)
Type: functional
Conditions: not given
Work on COc1cccc2c1C(=O)c1c(O)c3c(c(O)c1C2=O)C[C@@](O)(C(=O)CO)C[C@@H]3O[C@H]1C[C@H](N)[C@H](O)[C@H](C)O1 [DOXORUBICIN] yielded an Activity of 69.8%.

System: K562
Assay: Antiproliferative activity against human K562 cells assessed as growth inhibition after 48 hrs by SRB assay
Type: functional
Conditions: K562, 48 h
Summary of the method: as §1
Work on S=C(N/N=C/c1cccs1)Nc1ccc(Cl)cc1 yielded a GI50 of 2 µM.
In the case of COc1ccc(NC(=S)N/N=C/c2cccs2)cc1, the GI50 is reported as 1.7 µM.
CCc1ccc(NC(=S)N/N=C/c2cccs2)cc1 showed a GI50 of 1.6 µM.
COc1cccc2c1C(=O)c1c(O)c3c(c(O)c1C2=O)C[C@@](O)(C(=O)CO)C[C@@H]3O[C@H]1C[C@H](N)[C@H](O)[C@H](C)O1 [DOXORUBICIN] gave a GI50 of under 0.046 µM.

System: 786-0
Assay: Cell cycle arrest in human 786-0 cells assessed as accumulation at G2/M phase at 1.25 nM after 24 hrs by propidium iodide based flow cytometric analysis (reference value: 35.7 +/- 0.9%)
Type: functional
Conditions: not given
Work on COc1cc2c(c(OC)c1OC)-c1ccc(OC)c(=O)cc1[C@@H](NC(C)=O)CC2 [COLCHICINE] yielded an Activity of 57.5%.

System: not listed separately
Assay: Antitumor activity against mouse EAT implanted in Balb/C mouse assessed as change in paw volume at 3 mg/kg, ip administered on day 3 post tumor inoculation measured on day 15 by plethysmometer analysis (reference value: 166.5 +/- 6.0%)
Type: functional
Conditions: not given
In the case of COc1cccc2c1C(=O)c1c(O)c3c(c(O)c1C2=O)C[C@@](O)(C(=O)CO)C[C@@H]3O[C@H]1C[C@H](N)[C@H](O)[C@H](C)O1 [DOXORUBICIN], the Activity is reported as 97.9%.

System: MCF7
Assay: Antiproliferative activity against human MCF7 cells assessed as growth inhibition after 48 hrs by SRB assay
Type: functional
Conditions: MCF7, 48 h
Summary of the method: as §1
For S=C(N/N=C/c1cccs1)Nc1ccc(Cl)cc1, the GI50 was over 100 µM.
COc1ccc(NC(=S)N/N=C/c2cccs2)cc1 gave a GI50 of over 100 µM.
Compound CCc1ccc(NC(=S)N/N=C/c2cccs2)cc1 has a GI50 of over 100 µM.
COc1cccc2c1C(=O)c1c(O)c3c(c(O)c1C2=O)C[C@@](O)(C(=O)CO)C[C@@H]3O[C@H]1C[C@H](N)[C@H](O)[C@H](C)O1 [DOXORUBICIN] showed a GI50 of under 0.046 µM.

System: not listed separately
Assay: Antitumor activity against mouse EAT implanted in Balb/C mouse assessed as change in paw volume at 40 mg/kg, po administered on day 3 post tumor inoculation measured on day 3 by plethysmometer analysis (reference value: 40.2 +/- 7.0%)
Type: functional
Conditions: not given
With CN1C(C(=O)Nc2ccccn2)=C(O)c2ccccc2S1(=O)=O [PIROXICAM] the Activity was 42.2%.

System: U-251
Assay: Antiproliferative activity against human U251 cells assessed as growth inhibition after 48 hrs by SRB assay
Type: functional
Conditions: U-251, 48 h
Summary of the method: as §1
Compound S=C(N/N=C/c1cccs1)Nc1ccc(Cl)cc1 has a GI50 of 8.3 µM.
In the case of COc1ccc(NC(=S)N/N=C/c2cccs2)cc1, the GI50 is reported as over 100 µM.
In the case of CCc1ccc(NC(=S)N/N=C/c2cccs2)cc1, the GI50 is reported as over 100 µM.
For COc1cccc2c1C(=O)c1c(O)c3c(c(O)c1C2=O)C[C@@](O)(C(=O)CO)C[C@@H]3O[C@H]1C[C@H](N)[C@H](O)[C@H](C)O1 [DOXORUBICIN], the GI50 was under 0.046 µM.
